Compound activity deposited in PubChem by Johns Hopkins Ion Channel Center.
Only some compounds are listed: those with a hit (about 3.7% of all), similar ones and a draw of the others.
KCNQ1 act – human KCNQ1 channel potentiation or activation; AID 2648; CHO-K1 KCNQ1, thallium flux FluxOR fluorescence; hits give high values; actives 0.35% (n = 310,000); P51787; B-score at 10 µM;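 active = fluorescence ratio B-score, a plate-corrected score, at least three library SD, with initial intensity B-score within 5 SD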
Target sequence (P51787 whole entry, looked up): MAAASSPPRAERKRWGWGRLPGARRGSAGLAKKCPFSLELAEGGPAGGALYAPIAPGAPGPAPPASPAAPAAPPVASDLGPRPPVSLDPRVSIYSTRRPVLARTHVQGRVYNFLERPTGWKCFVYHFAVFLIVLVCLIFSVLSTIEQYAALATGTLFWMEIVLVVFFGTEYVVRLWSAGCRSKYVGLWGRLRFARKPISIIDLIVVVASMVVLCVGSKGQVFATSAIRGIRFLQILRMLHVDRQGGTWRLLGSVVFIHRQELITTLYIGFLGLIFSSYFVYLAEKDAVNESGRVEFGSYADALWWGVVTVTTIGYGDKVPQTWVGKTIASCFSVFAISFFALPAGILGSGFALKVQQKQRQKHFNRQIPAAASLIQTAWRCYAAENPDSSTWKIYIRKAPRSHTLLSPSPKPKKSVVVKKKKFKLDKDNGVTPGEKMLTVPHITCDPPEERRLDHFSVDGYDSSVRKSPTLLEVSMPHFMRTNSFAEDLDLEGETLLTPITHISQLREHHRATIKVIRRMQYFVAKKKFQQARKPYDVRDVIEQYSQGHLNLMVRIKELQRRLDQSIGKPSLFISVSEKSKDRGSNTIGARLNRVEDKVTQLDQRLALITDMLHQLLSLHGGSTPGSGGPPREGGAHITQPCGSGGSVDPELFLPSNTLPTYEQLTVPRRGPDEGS
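Assay system: CHO-K1 cells stably expressing KCNQ1. Medium: assay buffer for compound exposure, DMSO matched across wells. Timing: 37 °C overnight plating, 90-min dark dye load, 20-min compound pretreatment. Signal: kinetic FluxOR fluorescence, 10 s baseline plus 110 s post-stimulus.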
KCNK3 inh – human KCNK3 channel inhibition, primary screen | O14649 | CHO-KCNK3 thallium flux, FluxOR fluorescence; hits give low values | B-score at 10 µM | actives 0.84% (n = 340,000);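 active = B-score under library mean minus 4 SD, starting fluorescence ratio at most library mean plus 5 SD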;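 note: more negative B-score means stronger inhibition of thallium flux through KCNK3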
KCNK9 inh – inhibitors of human KCNK9 two-pore domain potassium channel. HEK293 KCNK9, FluxOR thallium flux fluorescence; hits give low values. B-score at 10 µM. actives 1.2% (n = 310,000);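 active = ratio B-score over 3 SD below the library mean, with starting fluorescence within 5 SD of its mean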;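 note: negative B-score means less thallium flux so channel inhibition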
hERG protect – shields human hERG channel from block by proarrhythmic agents. Q12809. CHO-hERG, FluxOR thallium flux, dofetilide IC70 present. activation (rescue from dofetilide block), less the hit threshold, % at 10 µM. actives 0.51% (n = 310,000). AID 1511;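 active = activation above the mean of controls blocked by dofetilide plus 5 SD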;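 note: thallium influx through hERG after potassium depolarization seen as dye fluorescence rise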
Kir21 inh – inhibitors of mouse Kir2.1 inward-rectifier potassium channel | P35561 | actives 0.85% (n = 310,000) | B-score at 10 µM | HEK293-Kir2.1, FluxOR thallium flux fluorescence; hits give low values;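 active = fluorescence ratio B-score at or below minus 3 SD of library scores, with starting-brightness B-score within 2 SD, cut at about -4.2 in these data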;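 note: channel flux triggered by added potassium and thallium sulfate stimulus; B-score of peak minus minimum fluorescence over baseline after thallium stimulus; more negative B-score means stronger Kir2.1 block with less thallium influx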
KCNQ1 inh – human KCNQ1 channel inhibition. actives 1.3% (n = 310,000). CHO-K1 KCNQ1, FluxOR thallium flux fluorescence; hits give high values. B-score at 10 µM;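 active = compounds whose thallium flux B-score, printed positive for inhibition, exceeds three library SD while starting fluorescence stays within three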;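 note: channel opened by potassium depolarization with thallium stimulus after 20 min compound exposure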
KCNK9 block conf – human KCNK9 inhibitor confirmation; HEK293 KCNK9 cells, FluxOR thallium flux fluorescence; actives 43% (n = 4,900); AID 492992; shares compounds with KCNK9 inh; inhibition, % at 10 µM;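 active = thallium signal inhibited by more than 5 SD of the compound-free buffer control wells, on both duplicate plates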;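 note: 0% = assay buffer control wells without compound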
Kir2-1 spec – selectivity of KCNK9 modulators against mouse Kir2.1; shares compounds with KCNK9 inh; Kir2.1 cells, FluxOR thallium flux fluorescence; inhibition, % at 10 µM; actives 4% (n = 4,900); AID 492993;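 active = thallium signal drop more than 5 SD beyond the mean of the no-compound control wells, seen in both duplicate plates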;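 note: signal is fluorescence rise after thallium addition divided by baseline fluorescence; plate controls were assay buffer only for no effect and full block by chlorpromazine control for full effect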
HEK293 Tl ctr – second check of KCNK9 modulator effects in non-induced HEK293 cells; FluxOR thallium flux; inhibition, % at 10 µM; shares compounds with KCNK9 inh; AID 492997; actives 40% (n = 4,900);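 active = thallium signal drop beyond 5 SD of the untreated control mean, on both duplicate plates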;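 note: plate controls were buffer only IC0 wells for no effect and SID17386958 at its maximal inhibitory level for full effect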
KCNK3 confirm – confirmation of human KCNK3 two-pore domain potassium channel inhibitors. shares compounds with KCNK3 inh. CHO-KCNK3 thallium flux, FluxOR fluorescence; 0% buffer, 100% carvedilol maximal block. ratio percent of control, % at 10 µM. actives 99% (n = 2,400). AID 651638;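 active = ratio percent of control, averaged over triplicates, above buffer control mean plus 5 SD, cut at about 64% in these data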;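 note: ratio is the fluorescence rise from min to max over baseline after thallium stimulus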
KCNK3 uninduced – counter-screen for KCNK3 inhibitors: effect in non-induced cells | shares compounds with KCNK3 inh | non-induced KCNK3 parental cells, FluxOR thallium flux; hits give low values | thallium flux ratio (lower = more inhibition) at 10 µM | actives 40% (n = 2,400);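 active = thallium flux ratio, averaged over three wells, more than 5 SD below the buffer control mean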;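 note: host cells are CHO cells without KCNK3 induction; ratio is peak minus trough fluorescence over baseline then normalized to buffer controls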
An asterisk follows results filed as active.

For CCOc1ccccc1NC(=O)C(Sc1ccccc1)c1ccccc1 (centres undefined) the results were KCNQ1 act inactive, KCNK3 inh -8.7*, KCNK9 inh -8.4*, hERG protect -16, Kir21 inh 2.8, KCNQ1 inh inactive, KCNK9 block conf inactive, Kir2-1 spec inactive, HEK293 Tl ctr 40%*, KCNK3 confirm 95* and KCNK3 uninduced 0.15*.
Screening CCn1cc(C2N3CC4(C)CN2CC(C)(C3)C4=O)c2ccccc21 (centres undefined) returned KCNQ1 act inactive, KCNK3 inh inactive, KCNK9 inh inactive, hERG protect -16, Kir21 inh 0.06 and KCNQ1 inh inactive.
`COc1ccc(C2CC(c3cccs3)=NN2C(=O)COC(=O)C2CCCCC2)cc1OC` (centres undefined) gave KCNQ1 act inactive, KCNK3 inh -9.6*, KCNK9 inh -15*, hERG protect -11, Kir21 inh 1.9, KCNQ1 inh inactive, KCNK9 block conf 43%*, Kir2-1 spec inactive, HEK293 Tl ctr 38%*, KCNK3 confirm 103* and KCNK3 uninduced inactive.
For CCOC(=O)c1cc(C#N)c(SCC(=O)OC)[nH]c1=O the results were KCNQ1 act inactive, KCNK3 inh inactive, KCNK9 inh inactive, hERG protect -12, Kir21 inh -0.28 and KCNQ1 inh inactive.
N#CC1=C(N)n2c(s/c(=C\c3ccco3)c2=O)=C(C#N)C1c1ccco1 (centres undefined) was read as KCNQ1 act inactive, KCNK3 inh inactive, KCNK9 inh inactive, hERG protect -7, Kir21 inh -0.55 and KCNQ1 inh inactive.
Screening O=C(COC(=O)c1cccs1)c1ccc2ccccc2c1 returned KCNQ1 act inactive, KCNK3 inh -13*, KCNK9 inh -18*, hERG protect -15, Kir21 inh -2.3, KCNQ1 inh inactive, KCNK9 block conf 56%*, Kir2-1 spec inactive, HEK293 Tl ctr 30%*, KCNK3 confirm 101* and KCNK3 uninduced inactive.
`Cc1ccc(C(=O)n2nc(-c3ccccc3)nc2NCc2ccco2)cc1` gave KCNQ1 act inactive, KCNK3 inh inactive, KCNK9 inh inactive, hERG protect -8, Kir21 inh -0.03 and KCNQ1 inh inactive.
For CN(/N=C/c1cc(Cl)cc(Cl)c1O)c1c(Cl)cccc1[N+](=O)[O-] the results were KCNQ1 act inactive, KCNK3 inh -11*, KCNK9 inh -13*, hERG protect -5, Kir21 inh 1.4, KCNQ1 inh inactive, KCNK9 block conf 62%*, Kir2-1 spec inactive, HEK293 Tl ctr 48%*, KCNK3 confirm 116* and KCNK3 uninduced 0.15*.
OC1(c2ccc(OC(F)F)cc2)CSC(=Nc2cccnc2)N1C1CC1 (centres undefined) was read as KCNQ1 act inactive, KCNK3 inh inactive, KCNK9 inh inactive, hERG protect -13, Kir21 inh -0.99 and KCNQ1 inh inactive.
Screening CC1=C([N+](=O)[O-])C(c2ccc(Cl)cc2)NC(=O)N1 (centres undefined) returned KCNQ1 act inactive, KCNK3 inh inactive, KCNK9 inh inactive, hERG protect -10, Kir21 inh 0.59 and KCNQ1 inh inactive.
